In ChEMBL document CHEMBL1671636, “Role of ampD homologs in overproduction of AmpC in clinical isolates of Pseudomonas aeruginosa” (2008):
In brackets after ≈: the same amount, converted by molar mass.

What was measured:
Assay type in all cases: functional
Pseudomonas aeruginosa [1] = assay: Antimicrobial activity against Pseudomonas aeruginosa isolate GB61 obtained from patient with non-cystic fibrosis by Etest in presence of beta-lactamase inhibitor Tazobactam
Pseudomonas aeruginosa [2] = assay: Antimicrobial activity against Pseudomonas aeruginosa isolate PA22 obtained from patient with cystic fibrosis by agar dilution method in presence of beta-lactamase inhibitor Tazobactam
Pseudomonas aeruginosa [3] = assay: Antimicrobial activity against Pseudomonas aeruginosa isolate 164CD obtained from patient with non-cystic fibrosis by Etest in presence of beta-lactamase inhibitor Tazobactam
Pseudomonas aeruginosa [4] = assay: Antimicrobial activity against Pseudomonas aeruginosa isolate PA113 obtained from patient with cystic fibrosis by agar dilution method
Pseudomonas aeruginosa [5] = assay: Antimicrobial activity against Pseudomonas aeruginosa isolate PA24 obtained from patient with cystic fibrosis by agar dilution method
Pseudomonas aeruginosa [6] = assay: Antimicrobial activity against Pseudomonas aeruginosa isolate TX292 obtained from patient with non-cystic fibrosis by agar dilution method
Pseudomonas aeruginosa [7] = assay: Antimicrobial activity against Pseudomonas aeruginosa isolate GB61 obtained from patient with non-cystic fibrosis by Etest
Pseudomonas aeruginosa [8] = assay: Antimicrobial activity against Pseudomonas aeruginosa PAO1 by Etest
Pseudomonas aeruginosa [9] = assay: Antimicrobial activity against Pseudomonas aeruginosa isolate TX291 obtained from patient with non-cystic fibrosis by agar dilution method
Pseudomonas aeruginosa [10] = assay: Antimicrobial activity against Pseudomonas aeruginosa isolate GB57 obtained from patient with non-cystic fibrosis by Etest
Pseudomonas aeruginosa [11] = assay: Antimicrobial activity against Pseudomonas aeruginosa isolate PA367 obtained from patient with cystic fibrosis by agar dilution method in presence of beta-lactamase inhibitor Tazobactam
Pseudomonas aeruginosa [12] = assay: Antimicrobial activity against Pseudomonas aeruginosa isolate 164CD obtained from patient with non-cystic fibrosis by agar dilution method
Pseudomonas aeruginosa [13] = assay: Antimicrobial activity against Pseudomonas aeruginosa isolate PA22 obtained from patient with cystic fibrosis by agar dilution method
Pseudomonas aeruginosa [14] = assay: Antimicrobial activity against Pseudomonas aeruginosa PAO1 by agar dilution method in presence of beta-lactamase inhibitor Tazobactam
Pseudomonas aeruginosa [15] = assay: Antimicrobial activity against Pseudomonas aeruginosa isolate GB57 obtained from patient with non-cystic fibrosis by Etest in presence of beta-lactamase inhibitor Tazobactam
Pseudomonas aeruginosa [16] = assay: Antimicrobial activity against Pseudomonas aeruginosa isolate TX291 obtained from patient with non-cystic fibrosis by Etest in presence of beta-lactamase inhibitor Tazobactam
Pseudomonas aeruginosa [17] = assay: Antimicrobial activity against Pseudomonas aeruginosa isolate PA367 obtained from patient with cystic fibrosis by agar dilution method
Pseudomonas aeruginosa [18] = assay: Antimicrobial activity against Pseudomonas aeruginosa isolate PA24 obtained from patient with cystic fibrosis by agar dilution method in presence of beta-lactamase inhibitor Tazobactam
Pseudomonas aeruginosa [19] = assay: Antimicrobial activity against Pseudomonas aeruginosa isolate PA113 obtained from patient with cystic fibrosis by agar dilution method in presence of beta-lactamase inhibitor Tazobactam
Pseudomonas aeruginosa [20] = assay: Antimicrobial activity against Pseudomonas aeruginosa isolate TX292 obtained from patient with non-cystic fibrosis by Etest in presence of beta-lactamase inhibitor Tazobactam
Pseudomonas aeruginosa [21] = assay: Antimicrobial activity against Pseudomonas aeruginosa isolate PA22 obtained from patient with cystic fibrosis harboring beta-lactamase AmpDh3 Asp137Gly, Ala219Thr mutant by disk diffusion method
Outline: (§1)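 Each ampD homolog gene, from PAO1 or the clinical isolate, was tested in a plasmid model system. An AmpD-deficient E. coli strain (JRG582) carrying an inducible genetic system was complemented with the gene. Read-out was the ceftazidime inhibition zone diameter in mm; lack of complementation gives a ceftazidime-resistant phenotype.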

Pseudomonas aeruginosa [22] = assay: Antimicrobial activity against Pseudomonas aeruginosa isolate PA24 obtained from patient with cystic fibrosis harboring beta-lactamase AmpD1 12-nt deletion at nucleotide 5064908 and deletion of codons 144-147 by disk diffusion method; outline: as §1
Pseudomonas aeruginosa [23] = assay: Antimicrobial activity against Pseudomonas aeruginosa isolate TX292 harboring beta-lactamase AmpD1 11-nt deletion at nt 5064907 and frameshift mutation obtained from patient with non-cystic fibrosis by agar dilution method
Pseudomonas aeruginosa [24] = assay: Antimicrobial activity against Pseudomonas aeruginosa PAO1 expressing beta-lactamase AmpD1 by disk diffusion method; outline: as §1
Pseudomonas aeruginosa [25] = assay: Antimicrobial activity against Pseudomonas aeruginosa isolate 164CD harboring beta-lactamase AmpDh3 Ile67Thr mutant obtained from patient with non-cystic fibrosis by agar dilution method
Pseudomonas aeruginosa [26] = assay: Antimicrobial activity against Pseudomonas aeruginosa isolate GB57 obtained from patient with non-cystic fibrosis by broth microdilution method
Pseudomonas aeruginosa [27] = assay: Antimicrobial activity against Pseudomonas aeruginosa isolate PA113 harboring beta-lactamase AmpDh3 Ala219Thr mutant obtained from patient with cystic fibrosis by agar dilution method
Pseudomonas aeruginosa [28] = assay: Antimicrobial activity against Pseudomonas aeruginosa isolate PA22 obtained from patient with cystic fibrosis harboring beta-lactamase AmpD1 Gly148ala and Asp183Tyr mutant by disk diffusion method; outline: as §1
Pseudomonas aeruginosa [29] = assay: Antimicrobial activity against Pseudomonas aeruginosa isolate PA367 obtained from patient with cystic fibrosis harboring beta-lactamase AmpDh3 Asp137Gly, Ala219Thr mutant by disk diffusion method; outline: as §1
Pseudomonas aeruginosa [30] = assay: Antimicrobial activity against Pseudomonas aeruginosa PAO1 by agar dilution method
Pseudomonas aeruginosa [31] = assay: Antimicrobial activity against Pseudomonas aeruginosa PAO1 expressing beta-lactamase AmpDh2 by disk diffusion method; outline: as §1
Pseudomonas aeruginosa [32] = assay: Antimicrobial activity against Pseudomonas aeruginosa isolate 164CD harboring beta-lactamase AmpD1 Leu32Pro, Gly46Ser, Gly148Ala mutant obtained from patient with non-cystic fibrosis by agar dilution method
Pseudomonas aeruginosa [33] = assay: Antimicrobial activity against Pseudomonas aeruginosa isolate GB61 obtained from patient with non-cystic fibrosis by broth microdilution method
Pseudomonas aeruginosa [34] = assay: Antimicrobial activity against Pseudomonas aeruginosa isolate GB57 harboring beta-lactamase AmpD1 Val10Ile mutant obtained from patient with non-cystic fibrosis by Etest
Pseudomonas aeruginosa [35] = assay: Antimicrobial activity against Pseudomonas aeruginosa isolate GB61 harboring beta-lactamase AmpD1 Gly148Ala mutant obtained from patient with non-cystic fibrosis by Etest
Pseudomonas aeruginosa [36] = assay: Antimicrobial activity against Pseudomonas aeruginosa isolate PA367 obtained from patient with cystic fibrosis harboring beta-lactamase AmpD1 Gly148ala and Asp183Tyr mutant by disk diffusion method; outline: as §1
Pseudomonas aeruginosa [37] = assay: Antimicrobial activity against Pseudomonas aeruginosa isolate PA113 harboring beta-lactamase AmpD1 Gly148Ala, Asp183Tyr mutant obtained from patient with cystic fibrosis by agar dilution method
Pseudomonas aeruginosa [38] = assay: Antimicrobial activity against Pseudomonas aeruginosa isolate TX291 harboring beta-lactamase AmpD1 11-nt deletion at nt 5064907 and frameshift mutation obtained from patient with non-cystic fibrosis by agar dilution method
Pseudomonas aeruginosa [39] = assay: Antimicrobial activity against Pseudomonas aeruginosa PAO1 expressing beta-lactamase AmpDh3 by disk diffusion method; outline: as §1
Pseudomonas aeruginosa [40] = assay: Antimicrobial activity against Pseudomonas aeruginosa isolate TX291 harboring beta-lactamase AmpDh3 Ala208Val mutant obtained from patient with non-cystic fibrosis by agar dilution method
Pseudomonas aeruginosa [41] = assay: Antimicrobial activity against Pseudomonas aeruginosa isolate PA24 obtained from patient with cystic fibrosis harboring beta-lactamase AmpDh3 Ala219Thr mutant by disk diffusion method; outline: as §1
Pseudomonas aeruginosa [42] = assay: Antimicrobial activity against Pseudomonas aeruginosa isolate 164CD obtained from patient with non-cystic fibrosis by Etest

**Q.** How did the MIC (Pseudomonas aeruginosa [1]) turn out when `CCN1CCN(C(=O)N[C@@H](C(=O)N[C@@H]2C(=O)N3[C@@H]2SC(C)(C)[C@@H]3C(=O)O)c2ccccc2)C(=O)C1=O` [PIPERACILLIN] was run?
**A.** > 256 µg/mL

**Q.** And the MIC (Pseudomonas aeruginosa [2])?
**A.** 64 µg/mL

**Q.** And the MIC (Pseudomonas aeruginosa [3])?
**A.** > 256 µg/mL

**Q.** What about the MIC (Pseudomonas aeruginosa [4]) of the same compound?
**A.** 128 µg/mL (≈ 247 µM)

**Q.** And the MIC (Pseudomonas aeruginosa [5])?
**A.** 256 µg/mL (≈ 495 µM)

**Q.** What about the MIC (Pseudomonas aeruginosa [6]) of the same compound?
**A.** 256 µg/mL (≈ 495 µM)

**Q.** What about the MIC (Pseudomonas aeruginosa [7]) of the same compound?
**A.** > 256 µg/mL

**Q.** And the MIC (Pseudomonas aeruginosa [8])?
**A.** 4 µg/mL (≈ 7.73 µM)

**Q.** And the MIC (Pseudomonas aeruginosa [9])?
**A.** 256 µg/mL (≈ 495 µM)

**Q.** And the MIC (Pseudomonas aeruginosa [10])?
**A.** > 256 µg/mL

**Q.** And the MIC (Pseudomonas aeruginosa [11])?
**A.** 64 µg/mL

**Q.** And the MIC (Pseudomonas aeruginosa [12])?
**A.** > 1020 µg/mL

**Q.** What about the MIC (Pseudomonas aeruginosa [13]) of the same compound?
**A.** 128 µg/mL (≈ 247 µM)

**Q.** And the MIC (Pseudomonas aeruginosa [14])?
**A.** 4 µg/mL

**Q.** And the MIC (Pseudomonas aeruginosa [15])?
**A.** > 256 µg/mL

**Q.** What about the MIC (Pseudomonas aeruginosa [16]) of the same compound?
**A.** > 256 µg/mL

**Q.** And the MIC (Pseudomonas aeruginosa [17])?
**A.** 64 µg/mL (≈ 124 µM)

**Q.** And the MIC (Pseudomonas aeruginosa [18])?
**A.** 128 µg/mL

**Q.** What about the MIC (Pseudomonas aeruginosa [19]) of the same compound?
**A.** 64 µg/mL

**Q.** What about the MIC (Pseudomonas aeruginosa [20]) of the same compound?
**A.** > 256 µg/mL

**Q.** Which results are given for `CC(C)(O/N=C(\C(=O)N[C@@H]1C(=O)N2C(C(=O)[O-])=C(C[n+]3ccccc3)CS[C@H]12)c1csc(N)n1)C(=O)O` [CEFTAZIDIME]?
**A.** diameter of the inhibition zone (DIZ) (Pseudomonas aeruginosa [21]): 10 mm; diameter of the inhibition zone (DIZ) (Pseudomonas aeruginosa [22]): 6 mm; diameter of the inhibition zone (DIZ) (Pseudomonas aeruginosa [23]): 11 mm; diameter of the inhibition zone (DIZ) (Pseudomonas aeruginosa [24]): 17 mm; MIC (Pseudomonas aeruginosa [4]): 32 µg/mL (≈ 58.5 µM); MIC (Pseudomonas aeruginosa [5]): 128 µg/mL (≈ 234 µM); diameter of the inhibition zone (DIZ) (Pseudomonas aeruginosa [25]): 10 mm; MIC (Pseudomonas aeruginosa [26]): > 128 µg/mL; diameter of the inhibition zone (DIZ) (Pseudomonas aeruginosa [27]): 9 mm; MIC (Pseudomonas aeruginosa [6]): 32 µg/mL (≈ 58.5 µM); diameter of the inhibition zone (DIZ) (Pseudomonas aeruginosa [28]): 8 mm; MIC (Pseudomonas aeruginosa [9]): 32 µg/mL (≈ 58.5 µM); MIC (Pseudomonas aeruginosa [12]): 128 µg/mL (≈ 234 µM); MIC (Pseudomonas aeruginosa [13]): 16 µg/mL (≈ 29.3 µM); diameter of the inhibition zone (DIZ) (Pseudomonas aeruginosa [29]): 10 mm; MIC (Pseudomonas aeruginosa [30]): 1 µg/mL (≈ 1.83 µM); diameter of the inhibition zone (DIZ) (Pseudomonas aeruginosa [31]): 6 mm; diameter of the inhibition zone (DIZ) (Pseudomonas aeruginosa [32]): 8 mm; MIC (Pseudomonas aeruginosa [33]): 128 µg/mL (≈ 234 µM); diameter of the inhibition zone (DIZ) (Pseudomonas aeruginosa [34]): 10 mm; diameter of the inhibition zone (DIZ) (Pseudomonas aeruginosa [35]): 12 mm; diameter of the inhibition zone (DIZ) (Pseudomonas aeruginosa [36]): 8 mm; diameter of the inhibition zone (DIZ) (Pseudomonas aeruginosa [37]): 8 mm; MIC (Pseudomonas aeruginosa [17]): 32 µg/mL (≈ 58.5 µM); diameter of the inhibition zone (DIZ) (Pseudomonas aeruginosa [38]): 11 mm; diameter of the inhibition zone (DIZ) (Pseudomonas aeruginosa [39]): 18 mm; diameter of the inhibition zone (DIZ) (Pseudomonas aeruginosa [40]): 8 mm; diameter of the inhibition zone (DIZ) (Pseudomonas aeruginosa [41]): 9 mm

**Q.** For `C[C@H]1[C@H](NC(=O)/C(=N\OC(C)(C)C(=O)O)c2csc(N)n2)C(=O)N1S(=O)(=O)O` [AZTREONAM], which MIC (Pseudomonas aeruginosa [4]) is on record?
**A.** 16 µg/mL (≈ 36.7 µM)

**Q.** What about the MIC (Pseudomonas aeruginosa [5]) of the same compound?
**A.** 128 µg/mL (≈ 294 µM)

**Q.** What about the MIC (Pseudomonas aeruginosa [6]) of the same compound?
**A.** 64 µg/mL (≈ 147 µM)

**Q.** And the MIC (Pseudomonas aeruginosa [7])?
**A.** 48 µg/mL (≈ 110 µM)

**Q.** And the MIC (Pseudomonas aeruginosa [9])?
**A.** 64 µg/mL (≈ 147 µM)

**Q.** What about the MIC (Pseudomonas aeruginosa [10]) of the same compound?
**A.** > 256 µg/mL

**Q.** What about the MIC (Pseudomonas aeruginosa [42]) of the same compound?
**A.** > 256 µg/mL

**Q.** What about the MIC (Pseudomonas aeruginosa [13]) of the same compound?
**A.** 4 µg/mL (≈ 9.19 µM)

**Q.** And the MIC (Pseudomonas aeruginosa [30])?
**A.** 4 µg/mL (≈ 9.19 µM)

**Q.** What about the MIC (Pseudomonas aeruginosa [17]) of the same compound?
**A.** 4 µg/mL (≈ 9.19 µM)

**Q.** For `CO/N=C(\C(=O)N[C@@H]1C(=O)N2C(C(=O)[O-])=C(C[N+]3(C)CCCC3)CS[C@H]12)c1csc(N)n1` [CEFEPIME], which MIC (Pseudomonas aeruginosa [4]) is on record?
**A.** 16 µg/mL (≈ 33.3 µM)

**Q.** What about the MIC (Pseudomonas aeruginosa [5]) of the same compound?
**A.** 64 µg/mL (≈ 133 µM)

**Q.** And the MIC (Pseudomonas aeruginosa [6])?
**A.** 32 µg/mL (≈ 66.6 µM)

**Q.** And the MIC (Pseudomonas aeruginosa [7])?
**A.** 32 µg/mL (≈ 66.6 µM)

**Q.** And the MIC (Pseudomonas aeruginosa [9])?
**A.** 32 µg/mL (≈ 66.6 µM)

**Q.** And the MIC (Pseudomonas aeruginosa [10])?
**A.** > 256 µg/mL

**Q.** What about the MIC (Pseudomonas aeruginosa [42]) of the same compound?
**A.** > 256 µg/mL

**Q.** And the MIC (Pseudomonas aeruginosa [13])?
**A.** 16 µg/mL (≈ 33.3 µM)

**Q.** And the MIC (Pseudomonas aeruginosa [30])?
**A.** 1 µg/mL (≈ 2.08 µM)

**Q.** And the MIC (Pseudomonas aeruginosa [17])?
**A.** 16 µg/mL (≈ 33.3 µM)
